Here are results for 26 compounds from ChEMBL document CHEMBL1146599, “Substituted pyrrol-1-ylacetic acids that combine aldose reductase enzyme inhibitory activity and ability to prevent the nonenzymatic irreversible modification of proteins from monosaccharides” (J Med Chem, 2003).

Where “and” joins values, the source holds several entries; their conditions need not be identical. Equal entries are not always repeated.

Data set [1] addresses Aldo-keto reductase family 1 member B1 (Rattus norvegicus) (UniProt P07943). Description: In vitro inhibitory activity against aldose reductase of rat lens at 10E-6 M concentration. The gist of the method: (§1)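 Aldose reductase was prepared from lenses quickly removed from euthanized Fischer-344 rats of both sexes. Compounds were dissolved in 0.2 M NaHCO3. Activity was followed spectrophotometrically as NADPH oxidation. Runs were done in triplicate, and values are means with standard error from three determinations.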

Data set [2] has the same target. The experiment in a line: In vitro inhibitory activity against aldose reductase of rat lens at 10E-7 M concentration. The method in brief:
as §1

For data set [3] the target is unchanged. Description: In vitro inhibitory activity against aldose reductase of rat lens at 10E-8 M concentration. The gist of the method:
as §1

Data set [4] concerns the target T1, Albumin (Bos taurus, UniProt P02769). Description: Formation of DNPH-reactive carbonyl groups in bovine serum albumin exposed to fructose (1 mM); p<0.01. Type of data set: functional. To be noted: cattle. The gist of the method: (§2)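 Bovine serum albumin (fraction V, essentially fatty acid free) was incubated with fructose for 28 days. Compounds were added as potassium salts dissolved in water. Data are means ± SD with the number of samples given. Significance versus control was assessed by Student's t test.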

Data set [5] concerns the target T1, Albumin. The experiment in a line: Formation of DNPH-reactive carbonyl groups in bovine serum albumin exposed to fructose (2.5 mM); p<0.001. It counts as functional. The note with it: cattle. The gist of the method: as §2
The target of data set [6] is T1, Albumin. The experiment in a line: Formation of DNPH-reactive carbonyl groups in bovine serum albumin exposed to fructose (5 mM); not detectable. It counts as functional. The note with it: cattle, 5000 µM. The gist of the method: as §2
Data set [7] has as its target T1, Albumin. The experiment in a line: In vitro ability to inhibit the irreversible modification of the model protein albumin in the presence of fructose as glycating agent (1 mM). The gist of the method:
as §2

The target of data set [8] is T1, Albumin. The experiment in a line: In vitro ability to inhibit the irreversible modification of the model protein albumin in the presence of fructose as glycating agent (2.5 mM). The method in brief:
as §2

Data set [9] deals with T1, Albumin. Description: In vitro ability to inhibit the irreversible modification of the model protein albumin in the presence of fructose as glycating agent (5 mM). The gist of the method:
as §2

Data set [10] addresses T1, Albumin. Description: Glycation-induced fluorescence changes of bovine serum albumin when exposed to fructose (1 mM); p<0.01. It counts as functional. To be noted: cattle. The gist of the method: as §2
Data set [11] addresses T1, Albumin. Description: Glycation-induced fluorescence changes of bovine serum albumin when exposed to fructose (2.5 mM); p<0.001. It counts as functional. The note with it: cattle. The method in brief: as §2
For data set [12], the target named is T1, Albumin. Description: Glycation-induced fluorescence changes of bovine serum albumin when exposed to fructose (5 mM); p<0.001. Type of data set: functional. The note with it: cattle. The gist of the method: as §2
The target of data set [13] is T1, Albumin. The experiment in a line: Formation of DNPH-reactive carbonyl groups in bovine serum albumin exposed to fructose (1 mM); p<0.001. It counts as functional. The note with it: cattle. The gist of the method:
as §2

Data set [14] concerns the target T1, Albumin. The experiment in a line: Formation of DNPH-reactive carbonyl groups in bovine serum albumin exposed to fructose (2.5 mM); not detectable. To be noted: cattle. Type of data set: functional. The method in brief:
as §2

Data set [15] deals with T1, Albumin. The experiment in a line: Formation of DNPH-reactive carbonyl groups in bovine serum albumin exposed to fructose; not detectable. The note with it: cattle. Type of data set: functional. The gist of the method: as §2
In data set [16] the target is T1, Albumin. The experiment in a line: Glycation-induced fluorescence changes of bovine serum albumin when exposed to fructose (1 mM); p<0.001. It counts as functional. To be noted: cattle. The gist of the method:
as §2

In data set [17] the target is Aldo-keto reductase family 1 member B1 (Rattus norvegicus) (UniProt P07943). The experiment in a line: In vitro inhibitory activity against aldose reductase of rat lens at 10E-5 M concentration. The gist of the method: as §1
In data set [18] the target is T1, Albumin. The experiment in a line: Formation of DNPH-reactive carbonyl groups in bovine serum albumin exposed to fructose; p<0.001. Type of data set: functional. The note with it: cattle. The method in brief: as §2
Data set [19] has as its target Aldo-keto reductase family 1 member B1 (Rattus norvegicus, UniProt P07943). Description: (§3) Inhibitory activity against aldose reductase enzyme. The method in brief:
as §1

The target in data set [20] is Aldo-keto reductase family 1 member B1 (Rattus norvegicus) (UniProt P07943). Description: In vitro inhibitory activity against aldose reductase of rat lens at 10E-9 M concentration. The gist of the method: as §1
The target in data set [21] is T1, Albumin. The experiment in a line: Formation of DNPH-reactive carbonyl groups in bovine serum albumin exposed to fructose (5 mM); not detectable. It counts as functional. To be noted: cattle. The gist of the method: as §2
In data set [22] the target is T1, Albumin. The experiment in a line: Formation of DNPH-reactive carbonyl groups in bovine serum albumin exposed to fructose (1 mM); not detectable. It counts as functional. The note with it: cattle. The method in brief: as §2
Data set [23] addresses Aldo-keto reductase family 1 member B1 (Homo sapiens, UniProt P15121). Described as §3.

T1 sequence (P02769 whole entry): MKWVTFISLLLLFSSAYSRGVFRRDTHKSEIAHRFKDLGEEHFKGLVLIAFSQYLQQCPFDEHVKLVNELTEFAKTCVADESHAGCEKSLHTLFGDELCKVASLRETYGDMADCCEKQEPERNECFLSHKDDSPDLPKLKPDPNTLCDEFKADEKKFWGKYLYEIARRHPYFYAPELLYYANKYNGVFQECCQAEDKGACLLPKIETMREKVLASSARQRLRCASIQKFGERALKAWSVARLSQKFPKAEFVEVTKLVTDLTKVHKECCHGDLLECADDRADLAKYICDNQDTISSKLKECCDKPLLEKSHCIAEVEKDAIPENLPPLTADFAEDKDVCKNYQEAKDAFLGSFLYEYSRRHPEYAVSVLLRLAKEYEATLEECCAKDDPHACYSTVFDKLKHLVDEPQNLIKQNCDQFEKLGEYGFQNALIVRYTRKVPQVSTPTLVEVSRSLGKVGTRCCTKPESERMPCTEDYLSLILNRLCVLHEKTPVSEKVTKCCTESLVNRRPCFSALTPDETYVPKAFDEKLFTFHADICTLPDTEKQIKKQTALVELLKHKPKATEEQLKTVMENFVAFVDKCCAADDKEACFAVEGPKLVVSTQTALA

The inhibition is the relative decrease from the control value, in per cent. On to `O=C(O)Cn1ccc(C(=O)Cc2ccccc2)c1`, for which the inhibition in data set [1] turned out to be 29%.
On the same count and under the same terms, in the case of `O=C(O)Cn1ccc(C(=O)c2ccc3occc3c2)c1` it was 40%.
For the compound `COc1ccc(C(=O)c2ccn(CC(=O)O)c2)cc1`, the results for the inhibition in data set [1] and in [2] were 72% and 26%, respectively.
`O=C(O)Cn1ccc(C(=O)c2ccc(Cl)cc2)c1`: the inhibition in data set [1] is 41%.
A word on the Inhibition: it is the percentage by which the read-out fell short of the control. On to `COc1ccc(C(=O)c2cc(C(=O)c3ccccc3)n(CC(=O)O)c2)cc1`, for which the inhibition in data set [1] was determined as 93%; in data set [2] it was 51%; in [3], 13%. The Carbonyl group at Albumin [4] is 4.38 nM/mg; on Albumin [5] it was 1.7 nM/mg; on Albumin [6], “not detectable”. For the same compound, the Inhibition on Albumin [7] is 20%; at Albumin [8] it was 41% and 66%; at Albumin [9], 75% and 100%. At Albumin [7], the inhibition at 1000 µM turned out to be 17%. In addition, the Relative florescence on Albumin [10] is reported as 23.1; on Albumin [11], 11.5; on Albumin [12] it was 6.9.
As for `O=C(O)Cn1ccc(C(=O)c2ccn(-c3ccccc3)c2)c1`, the values for the inhibition in [1] and in data set [2] were 67% and 39%, respectively. In addition, the Carbonyl group on Albumin [13] is 1.55 nM/mg; at Albumin [14], “not detectable”; on Albumin [15] it was “not detectable”. Further, the Inhibition at Albumin [7] is 24% and 69%; at Albumin [9], 41% and 100%. The figures for the Relative florescence on Albumin [16], on Albumin [11] and on Albumin [12] were 21, 21 and 16.4, respectively.
In turn, `O=C(O)Cn1cc(C(=O)c2ccccc2)c2ccccc21` came in with an inhibition in data set [1] of 38%.
For `O=C(O)Cn1ccc(C(=O)c2ccc([N+](=O)[O-])cc2)c1`, the inhibition in data set [1] is 18%.
`Cc1c(C)c2c(c(C)c1O)CCC(C)(C(=O)O)O2` (stereo unspecified) [TROLOX] gave an inhibition in data set [17] of 12%. The Inhibition on Albumin [7] is 54% and 32%. In addition, the Carbonyl group at Albumin [18] is 3.44 nM/mg. Moreover, at Albumin [16], the Relative florescence came out at 12.8.
For the compound `O=C(O)Cn1ccc(C(=O)c2cccc3ccccc23)c1`, the inhibition in data set [1] amounted to 58%; in data set [2], 59%.
`Cc1ccc(C(=O)c2ccn(CC(=O)O)c2)cc1` returned an inhibition in data set [1] of 46%.
With `O=C(O)Cn1cccc1C(=O)c1ccccc1`, in data set [17], the inhibition was 36%.
As a reminder, the IC50 is the concentration that gives 50% inhibition. Read a high IC50 as weaker potency in that assay. With `COc1ccc(C(=O)c2cc(C(=O)c3ccc(OC)cc3)n(CC(=O)O)c2)cc1`, in data set [19], inhibition was half-maximal at 2.36 nM (IC50). Also, the inhibition in data set [1] worked out at 96%; in [2], 94%; in [3], 59%; in data set [20], 41%. Further, the Carbonyl group at Albumin [13] was 2.52 nM/mg; at Albumin [14], “not detectable”; at Albumin [21], “not detectable”. Also, the Inhibition is 50% at Albumin [7]; 57% and 100% at Albumin [8]; 100% on Albumin [9]. For the same compound, the inhibition at 1000 µM at Albumin [7] was 38%. The Relative florescence at Albumin [16] is reported as 17.3; at Albumin [11], 11.8; on Albumin [12], 3.3.
With `O=C(O)Cn1ccc(C(=O)c2ccc(O)cc2)c1`, the inhibition in data set [1] came to 45%.
On to `O=C(O)Cn1cc(C(=O)c2ccccc2)cc1C(=O)c1ccccc1`, for which the values for the inhibition in data set [1], in data set [2] and in data set [3] were 82%, 62% and 27%, respectively.
On to `Cn1cc(C(=O)c2ccn(CC(=O)O)c2)c2ccccc21`, for which the inhibition in [1] was 38%.
In turn, `O=C(O)Cn1ccc(Cc2ccccc2)c1` came in with an inhibition in [1] of 9%.
For the compound `O=C(O)Cn1ccc(C(=O)c2ccc(C(F)(F)F)cc2)c1`, the inhibition in [1] stood at 47%.
For `O=C(O)Cn1ccc(C(=O)c2ccc(-n3cccc3)cc2)c1`, the inhibition in [1] amounted to 80%; in data set [2], 39%. Moreover, the Carbonyl group entry at Albumin [14], at Albumin [21] and on Albumin [22] was “not detectable” each time. The Inhibition was 37% and 100% on Albumin [7]; 65% and 100% at Albumin [8]; 100% at Albumin [9]. Moreover, the results for the Relative florescence at Albumin [16], on Albumin [11] and at Albumin [12] were 17.4, 9.8 and 4.7, respectively.
With `O=C(O)Cn1ccc(C(=O)c2ccc3ccccc3c2)c1`, the inhibition in data set [1] is 79%; in data set [2], 72%; in data set [3], 49%.
For the compound `CC(C)(C)c1ccc(C(=O)c2ccn(CC(=O)O)c2)cc1`, the inhibition in data set [1] came to 41%.
`O=C(O)Cn1ccc(C(=O)c2ccccc2)c1` displayed an inhibition in data set [1] of 27%.
`O=C(O)Cn1ccc(C(=O)c2ccc3c(c2)CCO3)c1` returned an inhibition in [1] of 42%.
Regarding `O=C(O)Cn1ccc(C(=O)c2cccc(Cl)c2)c1`, in data set [1], the inhibition is 44%.
Compound `NC(=O)[C@@H]1C[C@]2(NC(=O)NC2=O)c2cc(F)ccc2O1` registered an IC50 in [23] of 35 nM.
As to `O=C(O)Cn1ccc(C(=O)c2ccc(-c3ccccc3)cc2)c1`, the inhibition in [1] came to 76%; in data set [2], 37%.
